Screens deposited in PubChem BioAssay by The Scripps Research Institute Molecular Screening Center.
OX1R antag-1 – antagonists of human orexin 1 receptor (OX1R) | Orexin/Hypocretin receptor type 1 (Homo sapiens), O43613 | OX1R-expressing cells, FRET antagonist read-out | inhibition, % at 6.6 µM | 1.8% of 330,000 active; in the data active = inhibition mostly above about 38%, no sharp cut-off; inactive = mostly below about 40%
TAAR1 agonist – human TAAR1 agonists, primary screen, Fluo-8 calcium fluorescence, CHO RD-HGA16 cells | vehicle wells 0%, saturating PEA agonist 100% | activation, % at 3 µM | Trace amine-associated receptor 1 (Homo sapiens), Q96RJ0 | 0.99% of 360,000 active | AID 624467, 2012;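 active = activation above the mean activation of all test compounds in the run plus 3 SD, cut at about 38% in these data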
Target sequence (Q96RJ0 whole entry, looked up): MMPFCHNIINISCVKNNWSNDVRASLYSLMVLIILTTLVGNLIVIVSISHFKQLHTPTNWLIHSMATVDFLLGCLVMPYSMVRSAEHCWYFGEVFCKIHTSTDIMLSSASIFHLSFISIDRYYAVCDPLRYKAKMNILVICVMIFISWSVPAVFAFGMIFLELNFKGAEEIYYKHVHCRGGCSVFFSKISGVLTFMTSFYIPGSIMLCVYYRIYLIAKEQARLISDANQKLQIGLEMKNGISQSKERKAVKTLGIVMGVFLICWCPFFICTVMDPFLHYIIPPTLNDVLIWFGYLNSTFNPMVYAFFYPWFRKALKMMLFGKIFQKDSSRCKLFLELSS
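Signal – calcium-sensitive Fluo-8 signal, excitation 470-495, emission 515-575 nm · System – RD-HGA16 (CHO) cells co-expressing Gα16 and hTAAR1 · Incubation – 17-24 h seeding, 75 min 37 °C dye, 30 min RT · Compound dosing – 3 µM single concentration · Repeats – no replicates (n 1)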
CHO parental Ca – ATP-evoked calcium signal inhibitors, parental CHO, primary screen, counter-screen for OX1R antagonist project, cell-based, fluorescence, Fluo-8 calcium dye; parental CHO-K1, ATP-induced calcium, Fluo-8 fluorescence; inhibition, % at 5.6 µM; 0.63% of 330,000 active; AID 463079, 2010;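 active = inhibition above that plate's mean sample inhibition plus 3 SD, cut at about 26% in these data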
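Test system: untransfected parental CHO cell line. Compound: one dose, 5.6 µM nominal. Detection: intracellular calcium via Fluo-8 no-wash fluorescent dye. Measure: % inhibition. Benchmarks: ATP-challenged DMSO wells low, unchallenged DMSO wells high.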
TAAR1 antag – human TAAR1 antagonists, primary screen, Fluo-8 calcium fluorescence, CHO RD-HGA16 cells; inhibition, % at 3 µM; 1.5% of 360,000 active; antagonist;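 active = inhibition above a per-plate cutoff, the mean inhibition of test compounds on that plate plus 3 SD, cut at about 49% in these data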
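Test system – hTAAR1-expressing CHO RD-HGA16 cells, Gα16-coupled · Also added – β-PEA at EC80 concentration, post-compound challenge · Compound – 3 µM, single point · Incubation – dye loading 75 min at 37 °C, then 30 min room temperature · Measured by – Fluo-8 intracellular calcium dye fluorescence, real-time kinetic reads · Benchmarks – vehicle and agonist controls · Replicates – singlicate, one well per test compound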
OX1R antag-2 – OX1R (HCRTR1) antagonists, primary screen, fluorescence, CHO/OX1R cells, Fluo-8 calcium, orexin A | Orexin/Hypocretin receptor type 1 (Homo sapiens), O43613 | AID 434989, 2010 | 0.43% of 330,000 active | inhibition, % at 5 µM | Fluo-8 calcium fluorescence;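 active = inhibition above its plate's threshold, mean inhibition of all tested compounds on the plate plus 3 SD, cut at about 37% in these data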
GPR7 antagonist – GPR7 receptor antagonists, primary screen, cell-based, fluorescence, single concentration; GPR7-expressing cells, fluorescence antagonist assay; Neuropeptides B/W receptor type 1 (Homo sapiens), P48145; inhibition, % at 4.4 µM; 1.1% of 290,000 active; in the data active = inhibition above about 16%, passing the limit was not always enough;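 also: cells stimulated with the agonist NPW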
Target sequence (P48145 whole entry, looked up): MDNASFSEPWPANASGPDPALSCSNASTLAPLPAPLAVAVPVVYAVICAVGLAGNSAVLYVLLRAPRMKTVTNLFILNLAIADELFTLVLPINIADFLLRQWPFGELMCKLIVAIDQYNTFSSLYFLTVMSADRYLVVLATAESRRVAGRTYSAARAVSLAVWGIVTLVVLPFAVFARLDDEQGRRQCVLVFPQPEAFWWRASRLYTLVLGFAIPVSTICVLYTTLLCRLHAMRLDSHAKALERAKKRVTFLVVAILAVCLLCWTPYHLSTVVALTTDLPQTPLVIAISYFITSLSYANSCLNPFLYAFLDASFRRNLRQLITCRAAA
Numbers stand for hits; - = inactive; . = no result given. An excerpt weighted towards active compounds, which were near 4.6% of everything screened.

SMILES | OX1R antag-1 | TAAR1 agonist | CHO parental Ca | TAAR1 antag | OX1R antag-2 | GPR7 antagonist
COc1ccccc1NC(=S)N1CCCCCC1 | - | - | - | - | - | -
C[C@H](CO)N1C[C@H](C)[C@H](CN(C)Cc2cncnc2)Oc2cc(Br)ccc2S1(=O)=O | . | - | . | - | . | .
Cc1ccc(CNC(=O)C2CC(c3ccc(C(F)(F)F)cc3)=NO2)o1 (stereo unspecified) | - | - | 62 | - | - | .
O=C(NCc1cccc(F)c1)Nc1nnc([C@H]2C[C@H](O)[C@@H](CO)O2)s1 | . | - | . | - | . | .
Cc1ccccc1OCC(=O)N(Cc1nnc(-c2ccc(Cl)cc2)o1)C(C)C | 39.3 | - | - | - | - | .
COc1ccc2c(c1)c(-c1csc(N)n1)c(C)n2C | 46 | - | - | - | - | -
N#CCCN(Cc1ccccc1)C(C(=O)NC1CCCCC1)C1CC1 (stereo unspecified) | . | - | . | - | . | .
CN(C)CCN1CCN(C2CN(Cc3cn(Cc4ccccc4)nn3)S(=O)(=O)C2)CC1 (stereo unspecified) | . | - | . | - | . | .
Cc1cc(S(=O)(=O)NCc2ccccc2)ccc1OCC(=O)Nc1cccc([N+](=O)[O-])c1 | 84 | - | 49 | - | 53 | -
CN1CCN(c2ccccc2NC(=O)c2ccc(-c3cccc([N+](=O)[O-])c3)o2)CC1 | - | - | - | - | - | -
CC1(C(=O)NCc2ccccc2)CSCC(=O)N1Cc1cccc(F)c1 (stereo unspecified) | . | - | . | - | . | .
Nc1nc(Sc2ccc([N+](=O)[O-])cc2[N+](=O)[O-])n[nH]1 | 42 | - | - | - | - | -
COc1ccc(CCC(=O)Nc2ccc(Cl)c(S(=O)(=O)N3CCCC3)c2)cc1 | - | - | 53 | - | - | 21
CCOc1cc(NC(=S)NCCOC)c(OCC)cc1NC(=O)c1cccs1 | - | - | - | - | - | -
CC(C)Sc1cc(N2CCOCC2)nc(-c2ccc(Cl)cc2)n1 | - | - | - | - | - | -
COC(=O)C1=C(C)N(C)C(=NCC2CC2)NC1c1cccc(F)c1 (stereo unspecified) | . | - | . | - | . | .
COc1cc(NC(=O)Nc2nnc([C@H]3C[C@H](O)[C@@H](CO)O3)s2)cc(OC)c1 | . | - | . | - | . | .
Cc1nnsc1-c1nc2ccccc2n1C(CCc1ccccc1)c1nc2ccccc2[nH]1 (stereo unspecified) | . | - | . | - | . | .
COc1ccc2c(c1)-c1c(ssc1=S)C(C)(C)N2S(=O)(=O)c1ccc(C)cc1 | - | - | - | - | - | -
CCOCCCNC(=O)C(c1ccc(OC)cc1)N(Cc1cccs1)C(=O)c1ccccn1 (stereo unspecified) | - | - | - | 50 | - | -
COc1ccc(NC(=O)CN(C)C(=O)c2ccc3c(c2)CC(c2ccccc2)OC3=O)cc1 (stereo unspecified) | . | - | . | - | . | .
O=C(Nc1ccc(F)cc1)Nc1ccc2c(c1)CCC2 | - | - | 39.0 | - | - | -
CCN(Cc1ccccc1)C(=O)c1cc2c(=O)oc3ccc(C)cc3c2s1 | - | - | - | 83 | - | -
COc1ccccc1N(CC(=O)NCCSCc1ccco1)S(=O)(=O)c1ccccc1 | 50.9 | - | - | - | - | -
O=S(=O)(NCCc1cn2ccccc2n1)c1ccc2c(c1)OCCO2 | - | - | - | - | - | -
SMILES | OX1R antag-1 | TAAR1 agonist | CHO parental Ca | TAAR1 antag | OX1R antag-2 | GPR7 antagonist
Cc1ccc(NC(=O)C2CCN(c3ncnc4sc(C)c(C)c34)CC2)cc1S(=O)(=O)N(C)C | - | - | - | - | - | .
CC(=O)c1ccc(S(=O)(=O)NCC2CCN(C(=O)C(=O)c3cc4ccccc4o3)CC2)cc1 | . | - | . | - | . | .
NS(=O)(=O)c1ccc(NNC(=O)c2ccc(Br)o2)c([N+](=O)[O-])c1 | 58.1 | - | - | - | - | .
Cc1ccnc(Sc2ccc([N+](=O)[O-])cc2[N+](=O)[O-])n1 | 68 | - | - | - | - | -
O=C(N/N=C/c1ccccc1[N+](=O)[O-])c1ccc2nc[nH]c2c1 | - | - | - | - | - | -
COC(=O)c1ccc(C(=O)OC)c(NC(=O)CN2CCN(c3ccccc3OC)CC2)c1 | - | - | - | 52 | - | -
O=C(Nc1cccc([N+](=O)[O-])c1)c1cc2ccccc2cc1O | 50.8 | - | 36.1 | - | - | -
O=C(NNS(=O)(=O)c1ccc(F)cc1F)C1Cc2c(ccc3ccccc23)O1 (stereo unspecified) | - | - | 42.0 | - | 50.7 | -
O=C(NCc1ccccc1)C(c1ccccc1)N(Cc1cccs1)C(=O)c1cnccn1 (stereo unspecified) | - | - | - | 62 | - | -
NC(=O)c1ccccc1OCc1cccc2ccccc12 | - | - | - | - | - | -
CCN(CC)C(=O)Cn1cnc2sc(C(=O)N3CCN(Cc4ccc5c(c4)OCO5)CC3)c(C)c2c1=O | - | - | - | - | - | -
N#C/C(=C/c1ccc(Sc2nc3ccccc3[nH]2)o1)c1cccc(F)c1 | 58.8 | - | - | - | - | -
COc1c2c(cc3c1c(=O)c1ccccc1n3C)OCO2 | . | - | . | - | . | .
CC(NC(=O)CSc1nnc(CC(=O)Nc2ccc(Cl)c(Cl)c2)n1C)c1ccccc1 (stereo unspecified) | - | 42 | - | - | - | -
O=C(COC(=O)c1ccccc1Cc1ccccc1)Nc1ccc(SC(F)F)cc1 | - | - | 42 | - | - | -
O=C(NNC(=O)c1ccccc1O)c1ccc(-c2ccc([N+](=O)[O-])cc2)o1 | 55 | - | - | - | - | .
Cc1noc(C)c1NC(=O)N(C)C[C@@H]1OCc2cnnn2CCCC(=O)N([C@H](C)CO)C[C@@H]1C | . | - | . | - | . | .
Cc1cc(C(=O)CSc2nc3ccc(Cl)cc3[nH]2)c(C)n1CC1CCCO1 (stereo unspecified) | 88 | - | 45 | - | - | -
O=c1ccsn1Cc1ccccc1 | - | 44 | - | - | - | -
CCN1/C(=C\C(=S)Nc2ccccc2)Sc2ccccc21 | - | - | - | - | - | -
N#CCC1(O)C(=O)Nc2ccccc21 (stereo unspecified) | . | - | . | - | . | .
ClCCn1cnc2c(SCc3ccccc3)ncnc21 | . | - | . | - | . | .
